The record followed here is ChEMBL document CHEMBL1914373, “Synthesis and biological evaluation of novel dimethyl[1,1'-biphenyl]-2,2'-dicarboxylate derivatives containing thiazolidine-2,4-dione for the treatment of concanavalin A-induced acute liver injury of BALB/c mice” (2011).

One experiment concerns RAW264.7. Put plainly: Antiinflammatory activity in LPS-stimulated mouse RAW264.7 cells assessed as inhibition of LPS-induced NO production after 22 hrs by Griess reaction. The format is functional, cell-based. An outline of the steps:
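RAW 264.7 macrophages grown in RPMI 1640, 37 °C, 5% CO2; seeded 1 × 10^4/well, cultured 24 h, then exposed to LPS with or without compounds at a range of concentrations for 22 h. Supernatant mixed 1:1 with Griess reagent, 10 min at room temperature, A540 read; nitrite quantified against sodium nitrite standards in RPMI 1640. Three independent experiments.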
(In general: Nitrite, measured by Griess reagent, commonly stands in for NO production.)

In experiment [1] the test system is Mus musculus. Put plainly: Hepatoprotective activity in BALB/c mouse hepatitis model assessed as reduction in concanavalin A-induced increase in serum AST level at 50 mg/kg, […] relative to control. The class given is functional. As to conditions: route oral. On the set-up: scale not given: the % may be the effect or the level left.
Experiment [2] relates to Mus musculus. Put plainly: Hepatoprotective activity in BALB/c mouse hepatitis model assessed as reduction in concanavalin A-induced increase in serum ALT level at 50 mg/kg, […] relative to control. The class given is functional. As to conditions: route oral. On the set-up: scale not given: the % may be the effect or the level left.
Experiment [3] deals with Mus musculus. Put plainly: Antiinflammatory activity in ICR mouse assessed as reduction in carrageenan-induced paw edema at 50 mg/kg, po administered 30 mins before carrageenan challenge measured at 3 hr post challenge. On the set-up: scale not given: the % may be the effect or the level left. The class given is functional. (In general: The carrageenan paw model is a standard test of acute inflammation.)

Experiment [4] relates to Rattus norvegicus. Put plainly: Hepatoprotective activity […] assessed as reduction in necrosis in liver lobules at 50 mg/kg, po administered before concanavalin A challenge by hematoxylin and eosin staining-based histopathology analysis. The class given is functional, organism-based. On the set-up: dose 50 mg/kg.
Experiment [5] deals with Mus musculus. Put plainly: Antiinflammatory activity in po dosed ICR mouse assessed as reduction in carrageenan-induced paw edema administered 30 mins before carrageenan challenge measured up to 5 hrs. The class given is functional, organism-based.
The test system of experiment [6] is Rattus norvegicus. Put plainly: Hepatoprotective activity […] assessed as decrease in liver lesions at 50 mg/kg, po administered before concanavalin A challenge by hematoxylin and eosin staining-based histopathology analysis. On the set-up: dose 50 mg/kg. The format is functional, organism-based.
The test system of experiment [7] is Rattus norvegicus. Put plainly: Hepatoprotective activity […] assessed as reduction in concanavalin A-induced inflammatory cells infiltration at 50 mg/kg, po administered before concanavalin A challenge by hematoxylin and eosin staining-based histopathology analysis. The format is functional, organism-based. On the set-up: dose 50 mg/kg.

Structures are written as SMILES. Active and inactive are the calls of the source. No cut-off for these calls is given here.

Turning to `COC(=O)c1cc(OC)c2c(c1-c1c(C(=O)Oc3cc(/C=C4/SC(=O)NC4=O)ccc3OC)cc(OC)c3c1OCO3)OCO2`, the inhibition result with RAW264.7 is “Active”.

For `COC(=O)c1cc(OC)c2c(c1-c1c(C(=O)Oc3ccc(/C=C4\SC(=O)NC4=O)cc3OC)cc(OC)c3c1OCO3)OCO2`, the inhibition entry in the experiment with RAW264.7 is “Active”.

In the case of `COC(=O)c1cc(OC)c2c(c1-c1c(C(=O)Oc3c(Br)cc(Br)cc3/C=C3/SC(=O)NC3=O)cc(OC)c3c1OCO3)OCO2`, in the experiment with RAW264.7, the inhibition result was “Active”.

On to `COC(=O)c1cc(OC)c2c(c1-c1c(C(=O)Oc3ccc(/C=C4\SC(=O)NC4=O)cc3Br)cc(OC)c3c1OCO3)OCO2`, for which the inhibition entry with RAW264.7 was “Active”.

For the compound `COC(=O)c1cc(OC)c2c(c1-c1c(C(=O)OC)cc(OC)c3c1OCO3)OCO2` [BIFENDATE], the Activity in the experiment on Mus musculus [1] is listed as 50.62%; with Mus musculus [2] it was 44.58%; in the experiment on Mus musculus [3], 20.98%.

As for `CCOc1cc(/C=C2\SC(=O)NC2=O)ccc1OC(=O)c1cc(OC)c2c(c1-c1c(C(=O)OC)cc(OC)c3c1OCO3)OCO2`, the inhibition result in the experiment with RAW264.7 is “Active”.

As to `COC(=O)c1cc(OC)c2c(c1-c1c(C(=O)Oc3ccc(/C=C4\SC(=O)NC4=O)cc3)cc(OC)c3c1OCO3)OCO2`, the result with Rattus norvegicus [4], with Rattus norvegicus [6] and in the experiment on Rattus norvegicus [7] was Active. Further, the Activity was 69.12% with Mus musculus [1], “Dose-dependent effect” in the experiment with Mus musculus [5], 94.96% in the experiment on Mus musculus [2] and 54.88% in the experiment on Mus musculus [3]. The inhibition entry with RAW264.7 was “Active”.

Take `COC(=O)c1cc(OC)c2c(c1-c1c(C(=O)Oc3ccccc3/C=C3/SC(=O)NC3=O)cc(OC)c3c1OCO3)OCO2`: the inhibition result with RAW264.7 was “Active”.

With `COC(=O)c1cc(OC)c2c(c1-c1c(C(=O)Oc3ccc(Cl)cc3/C=C3/SC(=O)NC3=O)cc(OC)c3c1OCO3)OCO2`, in the experiment with RAW264.7, the inhibition entry is “Dose-dependent effect”.

In the case of `COC(=O)c1cc(OC)c2c(c1-c1c(C(=O)Oc3c(Cl)cc(Cl)cc3/C=C3/SC(=O)NC3=O)cc(OC)c3c1OCO3)OCO2`, the inhibition result in the experiment on RAW264.7 was “Active”.

With `COC(=O)c1cc(OC)c2c(c1-c1c(C(=O)Oc3ccc(/C=C4\SC(=O)NC4=O)cc3F)cc(OC)c3c1OCO3)OCO2`, in the experiment with RAW264.7, the inhibition entry is “Active”.

As to `COC(=O)c1cc(OC)c2c(c1-c1c(C(=O)Oc3c(OC)cc(/C=C4\SC(=O)NC4=O)cc3OC)cc(OC)c3c1OCO3)OCO2`, the inhibition result in the experiment with RAW264.7 was “Active”.

On to `COC(=O)c1cc(OC)c2c(c1-c1c(C(=O)Oc3cccc(/C=C4/SC(=O)NC4=O)c3)cc(OC)c3c1OCO3)OCO2`, for which the inhibition result with RAW264.7 was “Active”.
